From PubChem BioAssay
The source made the active and inactive calls.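 The calls were made as follows, unless noted: active = viability at or under a set limit in both replicates, limit being median viability minus 3 SD (cut at about 48% in these data, passing the limit was not always enough); inconclusive = at or under the limit in just one replicate; inactive = at or above the limit in both replicates.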

What was measured:
[1] = reduced viability of SK-BR-3 breast cancer cells – cell-based, 24 h, human, pilot screen (AID 572;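 active = viability at or below 10% of carrier control in both of two separate runs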;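 also: compound exposure lasted between 18 and 24 h rather than exactly 24 h; 100% = carrier-treated control wells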); conditions: SK-BR-3 viability, CellTiter-Glo luminescence, at 10 µM, stronger effect = lower value
[2] = HUVEC growth inhibition – cell-based, human, primary screen (AID 575;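 active = viability at or below 30% in both replicate assays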;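 also: 100% = median of untreated cell wells with 0.1% DMSO on each plate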); conditions: HUVEC proliferation, CellTiter-Glo luminescence, 72 h; at 10 µM; stronger effect = lower value
Summary of the method: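 Assay system: primary human umbilical vein endothelial cells / Buffer or medium: endothelial basal medium with 2% FBS plus growth supplements / Compound dosing: one dose, 10 µM final, 0.1% DMSO / Timing: 72 h treatment at 37 °C / Signal: CTG luminescence / Benchmarks: 32 DMSO-only cell-control wells (high), 32 MePR drug-control wells (low) per plate / Plate: collagen-coated 384-well format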

[3] = H69AR cell proliferation blockers – human, duplicate replicates, primary screen (AID 580); conditions: H69AR lung tumor cells viability, ATP luminescence, 72 h; at 10 µM; stronger effect = lower value;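 also: 100% = mean luminescence of untreated wells and 0% = no signal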
[4] = MRP1 drug-resistance reversers in H69AR cells – cell-based, doxorubicin co-treatment, pilot screen (AID 601;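 active = viability loss from added drug above about 55%, and viability with drug at most 40%, in both replicates, limit read from the data, passing the limit was not always enough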); conditions: CellTiter-Glo, 72 h, at 10 µM; for differential viability (reversal): stronger effect = higher value
[5] = yeast transport mutant growth inhibition pilot in 384-well plates, post-Golgi transport modulator project (AID 636; in the data active = inhibition above about 31%); conditions: absorbance 615 nm, about 18 h, stronger effect = higher value
[6] = growth suppression of yeast trafficking mutant, preliminary HTS, modulators of trafficking downstream of Golgi apparatus project, 1536-format plate, OD 615 nm (AID 637; in the data active = inhibition above about 30%); conditions: yeast transport mutant growth, absorbance 615 nm, 18 h; stronger effect = higher value
[7] = H69AR cells + 2 uM doxorubicin, measured here: viability with 2 uM doxorubicin, stronger effect = lower value
[8] = H69AR cells, compound alone cytotoxicity

| SMILES | viability [1] | viability [2] | viability [3] | differential viability (reversal) ([4]; H69AR cells + 2 uM doxorubicin) | viability [4, 7] | viability [4, 8] | inhibition [5] | inhibition [6] |
| --- | --- | --- | --- | --- | --- | --- | --- | --- |
| Cc1cc(Oc2ccc(Cl)cc2)nc(-c2ccccc2O)n1 | 98% (inactive) | 84.7% (inactive) | 93.9% (inactive) | 3.2% (inactive) | 90.7% | 93.9% | 2.73% (inactive) | -7.38% (inactive) |
| CCN1CCN(c2nc3c(c(=O)n(C)c(=O)n3C)n2CCSc2ncccn2)CC1 | 116% (inactive) | 91.7% (inactive) | 94.8% (inactive) | 7% (inactive) | 87.8% | 94.8% | -5.07% (inactive) | -9.68% (inactive) |
| O=C(CN1CCSCC1)N1CCc2[nH]c3ccc(Br)cc3c2C1 | 84% (inactive) | 69.7% (inactive) | 88.6% (inactive) | 7.04% (inactive) | 81.5% | 88.6% | -4.93% (inactive) | 2.18% (inactive) |
| CCOC(=O)c1nnc2ccnn2c1N | 74% (inactive) | 87.9% (inactive) | 109% (inactive) | 1.61% (inactive) | 107% | 109% | -4.79% (inactive) | -2.91% (inactive) |
| COc1ccc2c(c1)c(CC(=O)O)c(C)n2C(=O)c1ccc(Cl)cc1 | 99% (inactive) | 69.3% (inactive) | 95.6% (inactive) | 3.25% (inactive) | 92.3% | 95.6% | -4.16% (inactive) | 0.5% (inactive) |
| Cc1nn(-c2ccc(F)cc2)c2sc(C(=O)N3CCCCCC3)cc12 | 93% (inactive) | 92% (inactive) | 78.8% (inactive) | -14% (inactive) | 92.8% | 78.8% | -2.7% (inactive) | 12.2% (inactive) |
| Cc1nnc(SCc2ccccc2F)n1NCc1cccs1 | 100% (inactive) | 93.6% (inactive) | 89% (inactive) | -0.635% (inactive) | 89.7% | 89% | -6.85% (inactive) | 5% (inactive) |
| CN1CCN(C(=O)NC2CCCN2S(=O)(=O)c2ccc(Cl)cc2)CC1 (configuration not stated) | 100% (inactive) | 96.4% (inactive) | 88.9% (inactive) | -0.73% (inactive) | 89.6% | 88.9% | -1.1% (inactive) | -4.68% (inactive) |
| Cc1cccc(NC(=O)c2ccc3ccccc3n2)n1 | 91% (inactive) | 86.6% (inactive) | 76.3% (inactive) | -18.1% (inactive) | 94.3% | 76.3% | -0.13% (inactive) | -1.83% (inactive) |
| COc1cc(CC(=O)Oc2ccc3c(c2)OCO3)cc(OC)c1OC | 98% (inactive) | 104% (inactive) | 84.8% (inactive) | 0.695% (inactive) | 84.2% | 84.8% | -2.93% (inactive) | 2.91% (inactive) |
| CCCNC(=O)c1cc(S(=O)(=O)N2CCc3ccccc32)ccc1F | 89% (inactive) | 113% (inactive) | 97% (inactive) | 6.73% (inactive) | 90.3% | 97% | -6.13% (inactive) | 2.18% (inactive) |
| CC1(C)Cc2c(sc3c2C2=NCCN2C=N3)CS1 | 87% (inactive) | 108% (inactive) | 105% (inactive) | 5.41% (inactive) | 99.4% | 105% | 2.05% (inactive) | 2.73% (inactive) |
| CCCS(=O)(=O)N1CCCC(C(=O)NC(C)c2ccc3c(c2)OCCO3)C1 (configuration not stated) | 79% (inactive) | 71.3% (inactive) | 93.9% (inactive) | 6.12% (inactive) | 87.8% | 93.9% | -2.34% (inactive) | 0.49% (inactive) |
| CCOc1nc(-c2ccncc2)nc2ccccc12 | 100% (inactive) | 93.7% (inactive) | 92.6% (inactive) | 0.47% (inactive) | 92.1% | 92.6% | -7.4% (inactive) | 9.35% (inactive) |
| Cc1ccc2nc(NC(=O)C3CCCN(S(=O)(=O)c4cccc5nonc45)C3)sc2c1 (configuration not stated) | 97.5% (inactive) | 71.6% (inactive) | 76% (inactive) | -14.8% (inactive) | 90.8% | 76% | -4.34% (inactive) | 1.17% (inactive) |
| COC(=O)c1ccccc1NC(=O)C1CC=CCC1C(=O)O (configuration not stated) | 117% (inactive) | 99.7% (inactive) | 84.8% (inactive) | 1.5% (inactive) | 83.3% | 84.8% | -9.73% (inactive) | -0.81% (inactive) |
| CCOC(=O)N1CCC(NC(=O)Cn2cc3c(n2)CCC(C)C3)CC1 (configuration not stated) | 128% (inactive) | 93% (inactive) | 98.7% (inactive) | 3% (inactive) | 95.7% | 98.7% | -1.64% (inactive) | 18.7% (inactive) |

| SMILES | viability [1] | viability [2] | viability [3] | differential viability (reversal) ([4]; H69AR cells + 2 uM doxorubicin) | viability [4, 7] | viability [4, 8] | inhibition [5] | inhibition [6] |
| --- | --- | --- | --- | --- | --- | --- | --- | --- |
| Cc1cc(NC(=O)c2cnn3c(C(F)F)cc(C4CC4)nc23)no1 | 131% (inactive) | 79.6% (inactive) | 82.4% (inactive) | -12.8% (inactive) | 95.1% | 82.4% | -1.43% (inactive) | 3.11% (inactive) |
| CN(C)c1nc(N(C)C)nc(N(C)C)n1 | 95% (inactive) | 106% (inactive) | 96.8% (inactive) | -2.79% (inactive) | 99.6% | 96.8% | -1.69% (inactive) | -2.67% (inactive) |
| CCOC(=O)C1CCN(C(=O)COc2ccc(S(=O)(=O)NC(C)C)cc2Cl)CC1 | 99.5% (inactive) | 100% (inactive) | 90.4% (inactive) | -15.3% (inactive) | 106% | 90.4% | 0.66% (inactive) | 24.5% (inactive) |
| COCCn1nnnc1CN1CCC(Cc2ccccc2)CC1 | 134% (inactive) | 102% (inactive) | 95.3% (inactive) | 5.17% (inactive) | 90.1% | 95.3% | -3.84% (inactive) | 4.68% (inactive) |
| O=c1c2[nH]c3ccc(Cl)cc3c2ncn1Cc1ccccn1 | 94% (inactive) | 107% (inactive) | 101% (inactive) | 13.4% (inactive) | 87.9% | 101% | -3.33% (inactive) | -3.27% (inactive) |
| Cc1nn(C(=O)c2ccccc2)c2c1C(=O)CC(C)(C)C2 | 76% (inactive) | 95.8% (inactive) | 94.7% (inactive) | 1.29% (inactive) | 93.4% | 94.7% | -7.12% (inactive) | 0.73% (inactive) |
| OC[C@H]1O[C@@H](n2cnc3c(NC4CCCC4)ncnc32)[C@H](O)[C@@H]1O | 113% (inactive) | 57.6% (inactive) | 74.9% (inactive) | -18.2% (inactive) | 93% | 74.9% | 0.52% (inactive) | -5% (inactive) |
| CCN(CC)C(=O)C1CCN(CC2CC=CCC2)CC1 (configuration not stated) | 97% (inactive) | 109% (inactive) | 94.8% (inactive) | -3.97% (inactive) | 98.7% | 94.8% | -2.93% (inactive) | -2.91% (inactive) |
| CC(=O)c1n[nH]nc1NC(=O)c1ccccc1 | 120% (inactive) | 97.6% (inactive) | 89.9% (inactive) | -6.65% (inactive) | 96.6% | 89.9% | -1.69% (inactive) | 0.16% (inactive) |
| COc1ccc(S(=O)(=O)NCCSCc2ccco2)cc1Cl | 48% (inactive) | 102% (inactive) | 92.4% (inactive) | 1.13% (inactive) | 91.3% | 92.4% | -6.3% (inactive) | 4% (inactive) |
| Cn1c(=O)c2c(ncn2CC(O)CO)n(C)c1=O (configuration not stated) | 117% (inactive) | 92.8% (inactive) | 107% (inactive) | 12.3% (inactive) | 95% | 107% | -5.45% (inactive) | 3% (inactive) |
| O=S1(=O)CCC(N=Cc2cc(Br)ccc2O)C1 (configuration not stated) | 94% (inactive) | 68.9% (inactive) | 78.1% (inactive) | -14.3% (inactive) | 92.4% | 78.1% | -5.62% (inactive) | 2.26% (inactive) |
| CC1(C)CC(=O)C=C(NCc2ccncc2)C1 | 89% (inactive) | 113% (inactive) | 98.6% (inactive) | -26.3% (inactive) | 125% | 98.6% | -2.3% (inactive) | -3.45% (inactive) |
| CC(C)NCC(O)COc1ccc(CCOCC2CC2)cc1 (configuration not stated) | 102% (inactive) | 83.3% (inactive) | 95.8% (inactive) | -14.9% (inactive) | 111% | 95.8% | -0.91% (inactive) | -5% (inactive) |
| CN(CC(=O)Nc1cccnc1)S(=O)(=O)c1cc(Cl)ccc1Cl | 104% (inactive) | 105% (inactive) | 91.7% (inactive) | -7.51% (inactive) | 99.2% | 91.7% | -0.14% (inactive) | 6.73% (inactive) |
| Cc1cc(=O)oc2cc(OCC(=O)OCC(=O)N3CCc4ccccc43)ccc12 | 103% (inactive) | 101% (inactive) | 93.2% (inactive) | -2.07% (inactive) | 95.3% | 93.2% | -8.38% (inactive) | -4.55% (inactive) |
| O=C(O)C1C2C=CC(C3CC23)C1C(=O)NCCc1ccccc1 (configuration not stated) | 101% (inactive) | 89.7% (inactive) | 98% (inactive) | 6.28% (inactive) | 91.7% | 98% | -5.81% (inactive) | -3.93% (inactive) |
